Measurements reported in ChEMBL document CHEMBL4818990, “Insight into the binding mode of HIF-2 agonists through molecular dynamic simulations and biological validation” (Eur J Med Chem, 2021).
Activity calls are given as the source filed them. The rule behind the calls is not given here.

Tests used:
786-0 [1] = experiment: (§1) Agonist activity at HIF-2 in human 786-0-HRE-Luc cells assessed as increase in […] intensity measured after 24 hrs by luciferase reporter gene assay; format: cell-based; conditions: filed as agonist
Method in brief: (§2)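 786-O cells stably transduced with lentiviral HRE-driven firefly luciferase (single clone), grown in RPMI-1640 + 10% FBS. Seeded, allowed to attach, then given compound in DMSO (2 and 20 μM, or a concentration series) for 24 h. Luminescence read with a firefly luciferase reagent; triplicate cultures, mean ± s.d.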

Homo sapiens = species on record: Homo sapiens; experiment: Agonist activity at HIF-2 (unknown origin) expressed in bacterial expression system assessed as change in melting temperature at 10 uM measured by thermal shift assay; conditions: filed as agonist
Method in brief: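 HIF-2–ARNT protein complex (1.5M as printed) with 10 μM compound from DMSO stock, final DMSO 0.1%, in 20 mM Tris pH 8.0, 400 mM NaCl. Read on qPCR instrument with thermal-shift dye. Tm from derivative curve; ΔTm = compound Tm minus blank Tm. Four parallel replicates per compound.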

786-0 [2] = experiment: Cytotoxicity against human 786-0-HRE-Luc cells assessed as inhibition of cell proliferation at 20 uM measured after 24 hrs by CCK8 assay; format: cell-based; conditions: 786-0, 24 h
786-0 [3] = experiment: Agonist activity at HIF-2 in human 786-0-HRE-Luc cells assessed as increase in […] intensity at 20 uM measured after 24 hrs by luciferase reporter gene assay relative to control; format: cell-based; conditions: filed as agonist; method in brief: as §2
[4] = as §1; format: cell-based; conditions: 786-0, 24 h; method in brief: as §2
786-0 [5] = experiment: Agonist activity at HIF-2 in human 786-0-HRE-Luc cells assessed as increase in […] intensity at 2.2 uM measured after 24 hrs by luciferase reporter gene assay relative to control; format: cell-based; conditions: filed as agonist; method in brief: as §2
786-0 [6] = experiment: Agonist activity at HIF-2 in human 786-0-HRE-Luc cells at 2 uM measured after 24 hrs by luciferase reporter gene assay; format: cell-based; conditions: filed as agonist; method in brief: as §2
786-0 [7] = experiment: Agonist activity at HIF-2 in human 786-0-HRE-Luc cells assessed as increase in […] intensity at 6.6 to 20 uM measured after 24 hrs by luciferase reporter gene assay; format: cell-based; conditions: dose 6.6-20 µM; method in brief: as §2
786-0 [8] = experiment: Cytotoxicity against human 786-0-HRE-Luc cells assessed as inhibition of cell proliferation at 1 uM measured after 24 hrs by CCK8 assay; format: cell-based; conditions: 786-0, 24 h

ΔTm (Homo sapiens) [°C]	SMILES	Activity (786-0 [1])	other results
2	O=S1(=O)N=C(Nc2ccccc2)c2ccccc21	Dose-Dependent Effect	
0.03	O=C1N=C(Nc2cc(C(F)(F)F)cc(C(F)(F)F)c2)c2ccccc21		
1.89	COc1cc(NC2=NS(=O)(=O)c3ccccc32)cc(OC)c1	Dose-Dependent Effect	
0.27	CN(C1=NS(=O)(=O)c2ccccc21)c1cc(C(F)(F)F)cc(C(F)(F)F)c1		
2.52	O=S1(=O)N=C(Nc2cc(Br)cc(Br)c2)c2ccccc21	Dose-Dependent Effect	Activity (786-0 [2]): Non-Toxic; fold change (FC) (786-0 [3]): 1.63; EC50 [4]: 1680 nM
1.93	Cc1cc(C)cc(NC2=NS(=O)(=O)c3ccccc32)c1	Dose-Dependent Effect	
0.06	O=S1(=O)N=C(Oc2cc(C(F)(F)F)cc(C(F)(F)F)c2)c2ccccc21		
2.05	O=S1(=O)N=C(Nc2cc(F)cc(F)c2)c2ccccc21	Dose-Dependent Effect	
2.23	O=S1(=O)N=C(Nc2cc(C(F)(F)F)cc(C(F)(F)F)c2)c2ccccc21		fold change (FC) (786-0 [5]): 1.41; Activity (786-0 [6]): Active; Activity (786-0 [7]): inactive; EC50 [4]: 440 nM; Activity (786-0 [8]): Toxic
2.08	O=S1(=O)N=C(Nc2cc(Cl)cc(Cl)c2)c2ccccc21	Dose-Dependent Effect	
